Bioassay records from PubChem.
SMARCA2 act – increases SMARCA2 function in MMTV reporter cells. MG213 cells, MMTV-luciferase reporter, dexamethasone, overnight. activation, % at 9.1 µM. hit rate 1% among 370,000. AID 652017; in the data active = activation above about 7.8%;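 also: 0% = vehicle wells and 100% = reference activator wells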
H9c2 TAG inh – inhibitors of triacylglycerol accumulation. H9c2 cells, Nile Red lipid (TAG) fluorescence; cells loaded with 200 µM oleic acid. inhibition, % at 12.5 µM. hit rate 0.66% among 230,000. AID 651582;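 active = pattern-corrected inhibition of lipid staining of at least 50% with the nuclear-stain viability signal not falling by more than 50%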;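 also: 0% = DMSO wells and 100% = triacsin C control wells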
Vif inh – inhibitors of HIV Vif. inhibition, % at 7.49 µM. HEK293T cells, Vif self-association by quenched fluorescence, imaging, 24 h. hit rate 0.35% among 340,000; in the data active = inhibition above about 50%, passing the limit was not always enough
SR-BI HDL uptake – mouse SR-BI HDL lipid transfer inhibition; AID 488896; ldlA[mSR-BI] CHO cells, DiI-HDL uptake fluorescence, 3 h; hit rate 0.96% among 320,000; inhibition, % at 12.5 µM;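 active = mean replicate inhibition of at least 70% and a set share of replicates each scoring 70 or more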;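 also: 0% = median of neutral control wells and 100% = median of positive control wells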
Target sequence (Q61009 whole entry, looked up): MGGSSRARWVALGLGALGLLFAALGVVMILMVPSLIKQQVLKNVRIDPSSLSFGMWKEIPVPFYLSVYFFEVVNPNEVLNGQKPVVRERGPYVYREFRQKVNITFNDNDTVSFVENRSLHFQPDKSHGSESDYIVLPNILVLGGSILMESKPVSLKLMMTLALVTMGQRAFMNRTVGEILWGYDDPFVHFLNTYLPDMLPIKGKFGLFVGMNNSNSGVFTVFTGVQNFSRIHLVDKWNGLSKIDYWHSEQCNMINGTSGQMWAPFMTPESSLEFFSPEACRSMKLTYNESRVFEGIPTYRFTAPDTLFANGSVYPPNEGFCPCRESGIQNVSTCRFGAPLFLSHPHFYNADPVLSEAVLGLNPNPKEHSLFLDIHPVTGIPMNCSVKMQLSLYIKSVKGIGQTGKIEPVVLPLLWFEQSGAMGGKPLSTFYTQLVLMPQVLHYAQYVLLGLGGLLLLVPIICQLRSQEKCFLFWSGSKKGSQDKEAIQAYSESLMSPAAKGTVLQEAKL
SR-BI uptake up – SR-BI HDL lipid transfer activation | CHO ldlA[mSR-BI] cells, DiI-HDL uptake fluorescence, 3 h; 100 = double the neutral-control signal | activation, % at 12.5 µM | hit rate 0.096% among 320,000 | AID 504775;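 active = mean replicate activation of at least 60% and every replicate at or above 60%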;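 also: 0% = median plate neutral-control signal and 100% = twice that signal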
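System: CHO ldlA[mSR-BI] cells / Medium: HEPES-buffered (25 mM, pH 7.4) F12 plus 0.5% BSA / Probe or stimulus: labelled HDL, 10 µg/mL / Doses: single compound concentration, delivered by pin transfer / Schedule: 3 h, 37 °C / Measured by: DiI fluorescence, bottom read / Measure: cell-associated DiI fluorescence as measure of HDL uptake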
SMARCA2 act conf – SMARCA2 activation, confirmation screen. shares compounds with SMARCA2 act. MG213 cells, MMTV-luciferase with dexamethasone, luminescence, overnight; MG213 cells expressing E1A, Rb sequestered; DMSO wells 0%, reference activator 100%. activation, % at 9.1 µM. hit rate 30% among 3,500;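 active = activation above its plate's cutoff, the mean activation of tested wells plus 3 SD, cut at about 7.9% in these data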
VP16 Luc act – activates GAL4-VP16 luciferase, flagging SMARCA2 activator hits. shares compounds with SMARCA2 act. HEK293 GAL4-VP16 pG5luc reporter, luciferase luminescence; scaled: DMSO wells 0%, SAHA wells 100%. activation, % at 9.1 µM. hit rate 41% among 3,500. AID 686939;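 active = activation above the solvent-only control well mean plus 3 SD, averaged across control plates, cut at about 5.2% in these data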
Starred values were filed as active, the others as inactive; ? = inconclusive; nt = no result given. This is a sample that favours compounds with a hit; in the whole collection about 2.5% have one here.

SMILES	SMARCA2 act	H9c2 TAG inh	Vif inh	SR-BI HDL uptake	SR-BI uptake up	SMARCA2 act conf	VP16 Luc act
C=CCNC(=O)N1CCC(c2nc3ccc(Cl)cc3[nH]2)CC1	9.7*	nt	nt	nt	nt	-3	2
c1ccc(CSCc2cn3ccccc3n2)cc1	8.8*	2	14	-11	11	7	7.5*
N#C/C(=C\c1cn(Cc2ccccc2)c2ccccc12)C(=O)NCc1ccco1	-2	nt	25	28	-28	nt	nt
CCc1ccc(NC(=O)N2CCC(c3ccccc3)C2)cc1 (stereo not given)	3	-2	-2	-11	11	nt	nt
O=C(CSc1nnc(-c2cccs2)o1)c1cccs1	8.0*	nt	-3	-10	10	12*	7.0*
N#CC1C=Cc2ccccc2N1C(=O)c1ccccc1 (stereo not given)	-1	-3	2	34	-34	nt	nt
CC1(c2ccc3ccccc3c2)NC(=O)N(CC(=O)NCc2cccs2)C1=O (stereo not given)	9.6*	-10	6	-6	6	0	1
C[C@H]1COc2cc(NCCO)ccc2S(=O)(=O)N1	-3	nt	nt	nt	nt	nt	nt
CCn1c(SCC(=O)Nc2ncc(C(F)(F)F)cc2Cl)nnc1-c1cccc(C)c1	-6	nt	2	-26	26	nt	nt
O=C(NCc1ccc(Cl)cc1)C1CCCN(c2ncccn2)C1 (stereo not given)	-5	nt	nt	nt	nt	nt	nt
CC1CCN(C(=S)NCCc2ccccc2)CC1	8.7*	nt	-1	0	0	11*	6.7*
C#CCNC[C@@H]1CSCCS(=O)(=O)N1	-1	nt	nt	nt	nt	nt	nt
COCCCn1c(=S)[nH]c2ccc(N3CCOCC3)cc2c1=O	-2	nt	-2	-43	43	nt	nt
Cc1ccccc1C(=O)OCC(=O)N(C)c1c(N)n(Cc2ccccc2)c(=O)[nH]c1=O	1	-18	-4	-14	14	nt	nt
Cc1ccc(S(=O)(=O)N2CCCN(c3nc4cc(C)ccc4cc3C#N)CC2)cc1	0	nt	2	-14	14	nt	nt
OC(c1ccccc1)(c1ccccc1)C1CCN(CCCOc2cccnc2)CC1	-5	nt	nt	nt	nt	nt	nt
CCOc1ccc(-c2noc(CCC(=O)NCC3CCCO3)n2)cc1OC (stereo not given)	-2	nt	-10	-9	9	nt	nt
COc1ccccc1Cn1c(-c2ccco2)nc2nc3ccccc3nc21	8.6*	-7	20	10	-10	4	1
CC(C)N(c1ccccc1)c1ccc(NC(=O)[C@@H]2O[C@H](CO)[C@@H](O)[C@H]2O)cc1	-7	-6	16	nt	nt	nt	nt
CN(C)CCCN1C(=O)c2cccc3c(Br)ccc(c23)C1=O	9.2*	15	-6	-26	26	35*	0
CN(Cc1ccc(OCC(O)CN2CCCCC2)cc1)Cc1ccnc2ccccc12 (stereo not given)	-5	-27	-12	24	-24	nt	nt
COc1ccc(NC(=O)N(C)C[C@@H]2OCc3cnnn3CCCC(=O)N([C@H](C)CO)C[C@H]2C)c(OC)c1	-6	nt	nt	nt	nt	nt	nt
CSc1ccccc1C(=O)Nc1cc(C)cc(C)c1	9.3*	-7	-1	40	-40	5	1
CN(C)CCNC(=O)c1ccccc1	-2	nt	4	8	-8	nt	nt
Cc1ccc(Nc2nc(N)nc(CCl)n2)cc1	-12	15	-5	-10	10	nt	nt
SMILES	SMARCA2 act	H9c2 TAG inh	Vif inh	SR-BI HDL uptake	SR-BI uptake up	SMARCA2 act conf	VP16 Luc act
COc1ccc(OC)c(/C=C2\SC(N3CCCCC3)=NC2=O)c1	8.0*	nt	nt	30	-30	3	4
COC(=O)[C@]12C[C@H](CC(=O)N3CCC(c4ccccc4)CC3)C(=O)N(CCc3ccc(OC)c(OC)c3)C1=C[C@H](C(C)(C)C)O[C@@H]2C	-6	nt	nt	nt	nt	nt	nt
CC(=O)Nc1sc2c(c1-c1nc3ccccc3s1)CN(C(C)C)CC2	19*	78*	-14	25	-25	7	-1
COc1ccc(CN(C)C(=O)[C@@H](Cc2ccccc2)NC(=O)[C@H]2O[C@@H](n3ccc(N)nc3=O)[C@H](O)[C@@H]2O)cc1OC	-1	nt	nt	nt	nt	nt	nt
COc1cccc(C=NNC(=S)NC2CC3CCC2C3)c1O (stereo not given)	-3	nt	nt	nt	nt	nt	nt
CC1Cc2ccccc2N1C(=O)/C=C/c1cccc(F)c1 (stereo not given)	8.2*	1	-4	31	-31	5	9.9*
O=C(N/N=C/c1ccc(Cl)cc1Cl)c1n[nH]c2c1CCCC2	9.5*	nt	1	10	-10	6	8.0*
Cc1ccc(C(C(=O)NC2CCCC2)N(C(=O)c2csnn2)C2CCCC2)o1 (stereo not given)	-2	nt	6	-23	23	nt	nt
S=C1c2ccccc2CN1c1ccccc1	10*	nt	-2	-30	30	4	3
Clc1ccc(C=Cc2ccccn2)cc1	19*	-8	3	3	-3	6	8.0*
Cc1cccc(/C(N)=N/OC(=O)c2ccco2)c1	9.3*	nt	-7	-1	1	19*	11*
COc1ccc(-c2nc(-c3ccncc3)no2)cc1OC	12*	nt	?	-8	8	6	8.8*
CCOc1ccc(C(=O)NCC(C)CN(C)C)cc1OCC (stereo not given)	9.4*	-13	24	-10	10	-2	2
C/C(=N/NC(=O)c1ccc(C)s1)c1ccncc1	1	4	12	5	-5	nt	nt
CCOC(=O)c1ccc(-n2c(CN3CCN(CCO)CC3)nc3ccc([N+](=O)[O-])cc3c2=O)cc1	9.5*	3	-12	-6	6	9.8*	1
Cc1occc1C(=O)NNC(=S)Nc1ccccc1	9.3*	nt	-1	-17	17	5	6.8*
O=C(O)CC/C(=N/NC(=O)c1cccs1)c1ccccc1	9.2*	nt	8	-38	38	4	2
COCCN1C=C(C(=O)OC)C(c2ccccc2C(F)(F)F)C(C(=O)OC)=C1	0	10	10	2	-2	nt	nt
Nc1cc(N)nc(SCCc2ccccc2)n1	9.5*	nt	7	-10	10	3	1
COC(=O)/C=C1\OCc2cc(C)ccc21	13*	nt	nt	nt	nt	7	3
